Ki, Ratio Ki and Kd data for seven compounds are collected here from ChEMBL document CHEMBL1140914, “Synthesis and in vitro and in vivo evaluation of 18F-labeled positron emission tomography (PET) ligands for imaging the vesicular acetylcholine transporter” (J Med Chem, 2009).

For test [1], the target named is Sigma non-opioid intracellular receptor 1 (Cavia porcellus, UniProt Q60492). The experiment in a line: Displacement of [3H](+)-pentazocine from sigma1 receptor in guinea pig brain membrane by liquid scintillation counting. Format: cell membranes. Background: Loss of bound radioactivity is the signal in a displacement assay; it reports binding, not function.
The nature of test [2]: Selectivity ratio of Ki for human vesicular acetylcholine transporter to Ki for sigma1 receptor in guinea pig brain membrane. Format: cell membranes.
The target in test [3] is T1, Vesicular acetylcholine transporter (Homo sapiens, UniProt Q16572).
T1 sequence (Q16572 whole entry): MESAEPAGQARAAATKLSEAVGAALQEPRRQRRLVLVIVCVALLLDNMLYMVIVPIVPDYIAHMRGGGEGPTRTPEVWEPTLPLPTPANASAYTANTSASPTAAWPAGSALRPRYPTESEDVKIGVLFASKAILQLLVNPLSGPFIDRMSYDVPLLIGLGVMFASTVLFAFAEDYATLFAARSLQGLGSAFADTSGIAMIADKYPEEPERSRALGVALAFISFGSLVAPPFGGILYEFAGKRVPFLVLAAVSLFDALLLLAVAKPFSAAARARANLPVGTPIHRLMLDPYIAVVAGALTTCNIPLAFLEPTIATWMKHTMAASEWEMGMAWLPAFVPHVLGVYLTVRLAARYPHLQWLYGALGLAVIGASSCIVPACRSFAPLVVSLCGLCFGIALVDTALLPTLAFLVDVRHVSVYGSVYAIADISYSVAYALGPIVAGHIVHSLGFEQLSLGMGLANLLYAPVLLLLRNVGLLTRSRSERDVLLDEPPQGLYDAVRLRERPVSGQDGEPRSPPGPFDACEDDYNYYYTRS
The experiment in a line: Displacement of [3H]vesamicol from human vesicular acetylcholine transporter expressed in rat PC12 cells by liquid scintillation spectrometry. Format: cell-based, PC-12.

Test [4] in a line: Displacement of [3H]DTG from sigma2 receptor in rat liver membrane. Format: cell membranes. In short, it runs like this:
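Rat liver membrane homogenate (~300 μg protein) incubated 2 h at room temperature with ~5 nM [3H]DTG plus 1 μM (+)-pentazocine to mask σ1 sites. Haloperidol 10 μM defines nonspecific binding. Filtered and counted.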

Each structure is given as a SMILES string.

Sigma non-opioid intracellular receptor 1, sequence (Q60492 whole entry): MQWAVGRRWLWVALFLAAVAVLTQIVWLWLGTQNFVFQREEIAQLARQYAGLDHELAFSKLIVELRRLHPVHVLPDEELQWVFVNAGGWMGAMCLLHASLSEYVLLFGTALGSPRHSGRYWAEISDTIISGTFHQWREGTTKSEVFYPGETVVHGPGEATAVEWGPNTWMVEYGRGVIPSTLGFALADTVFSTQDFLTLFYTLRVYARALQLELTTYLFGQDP

One may read the Ki as a measure of affinity in units of concentration, obtained from inhibition or displacement. Read a low Ki as a stronger hold on the target. Turning to `O=C(c1ccc(Br)cc1)C1CCN([C@@H]2Cc3ccccc3C[C@H]2O)CC1` (racemic), the Ki in test [1] was determined as 298 nM; in test [3], 0.25 nM; in test [4], 593 nM. The Ratio Ki in test [2] turned out to be 1190.
In test [3], `O[C@@H]1Cc2cccc(OC/C=C/I)c2C[C@H]1N1CCC(c2ccccc2)CC1` gave a Ki of 0.45 nM. This counts as sub-nanomolar.
In test [4], `O=C(c1ccc(F)cc1)C1CCN([C@@H]2Cc3ccccc3C[C@H]2O)CC1` (stereo in doubt; (+)-9e) gave a Ki of 278 nM. This counts as sub-micromolar.
Turning to `O=C(c1ccccc1)C1CCN([C@@H]2Cc3ccccc3C[C@H]2O)CC1` (racemic), the Ki in test [1] is 220 nM; in test [3] it was 4.3 nM; in test [4] it was 320 nM. The Ratio Ki in test [2] is 51.
With `O[C@@H]1CCCC[C@H]1N1CCC(c2ccccc2)CC1` [VESAMICOL], the affinity in test [4], expressed as Ki, was 34.5 nM. This counts as double-digit nanomolar.
The term Kd denotes the equilibrium constant for the complex coming apart. Low values mean higher affinity, high ones lower affinity. In turn, `NCC1(c2ccccc2)CCN([C@@H]2Cc3c(I)cccc3C[C@H]2O)CC1` registered a Kd in test [3] of 3 nM.
As to `O=C(c1ccc(F)cc1)C1CCN([C@@H]2Cc3ccccc3C[C@H]2O)CC1` (racemic), in test [4], the Ki is 251 nM.
